Legend:
K562 [1] = assay: Concentration required to inhibit 50% of the cell proliferation of the Human myelogenous leukemia K562 cells.; type: functional, cell-based
In short: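 K562 cells in log phase (RPMI 1640 + 10% FBS, 5% CO2, 37 °C), seeded at 1 × 10⁵ cells/mL and exposed continuously to compounds (0.5-100 µM, in saline) or saline for 48 h. Cells counted by Coulter counter; inhibition = % reduction in proliferation versus saline; IC50 = concentration giving 50% inhibition at 48 h.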

[2] = target: Inosine-5'-monophosphate dehydrogenase (IMPDH) (Homo sapiens) (UniProt P20839+P12268); assay: Inhibitory activity against Inosine-5'-monophosphate dehydrogenase in human myelogenous leukemia K562 cells in culture.; type: cell-based; conditions: concentration not given here
K562 [3] = assay: Tested for the influence on the ribonucleotide (GTP) concentration in myelogenous leukemia K562 cell culture.; type: functional, Homo sapiens
In short: (§1)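 Cultured K562 cells given 100 µM compound (2 µM for reference furanoside) or saline for 2 h at 37 °C, then centrifuged, washed once in cold saline and extracted with cold 10% trichloroacetic acid before nucleotide pool measurement.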

K562 [4] = assay: Tested for the influence on the ribonucleotide (IMP) concentration in myelogenous leukemia K562 cell culture.; type: functional, Homo sapiens; in short: as §1

Chain of Inosine-5'-monophosphate dehydrogenase (IMPDH) (Homo sapiens) (P20839 whole entry, looked up, other chains not shown): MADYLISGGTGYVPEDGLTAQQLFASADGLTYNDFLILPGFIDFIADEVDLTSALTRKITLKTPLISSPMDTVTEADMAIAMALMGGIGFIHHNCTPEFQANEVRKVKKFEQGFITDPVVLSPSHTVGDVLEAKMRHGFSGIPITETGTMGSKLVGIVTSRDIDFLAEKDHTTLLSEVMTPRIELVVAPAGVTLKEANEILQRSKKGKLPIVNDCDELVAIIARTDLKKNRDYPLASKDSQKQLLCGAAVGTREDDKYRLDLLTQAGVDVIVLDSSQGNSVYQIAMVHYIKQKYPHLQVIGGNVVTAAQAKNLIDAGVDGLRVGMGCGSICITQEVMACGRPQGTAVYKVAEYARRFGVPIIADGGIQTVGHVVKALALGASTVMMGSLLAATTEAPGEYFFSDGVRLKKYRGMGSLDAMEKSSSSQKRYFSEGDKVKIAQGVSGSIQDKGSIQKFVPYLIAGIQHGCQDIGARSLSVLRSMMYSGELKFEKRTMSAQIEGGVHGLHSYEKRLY

| IC50 (K562 [1]) [µM] | inhibition [2] [%] | Compound | Control (K562 [3]) [%] | Control (K562 [4]) [%] |
| --- | --- | --- | --- | --- |
| 1.7 | 76 | NC(=O)c1csc([C@@H]2O[C@H](CO)[C@@H](O)[C@H]2O)c1 | 96.6 | 112 |
| 4700 | – | NC(=O)c1coc([C@@H]2S[C@H](CO)[C@H](O)C2O)c1 (stereo not given in full) [FURANTHIOFURIN] | 66.1 | 105 |
| 67 | – | NC(=O)c1csc([C@@H]2S[C@H](CO)[C@H](O)C2O)c1 (stereo not given in full) [THIOPHENTHIOFURIN] | 83.9 | 111 |
